# Measured values taken from ChEMBL document CHEMBL1629506, “Design, synthesis and structure-activity relationship study of novel pyrazole-based heterocycles as potential antitumor agents” (Eur J Med Chem, 2010).
# Experiments:
# [1] = Growth inhibition of human Hs 578T cells after 48 hrs by sulforhodamine B assay; assay type: functional
# Outline: (§1)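 Cells were plated at 5000–40,000 cells/well, depending on doubling time, and preincubated 24 h at 37 °C in 5% CO2. Time-zero plates were TCA-fixed at drug addition. Compounds were dissolved in DMSO and tested at five concentrations (10-fold or ½-log dilutions) for 48 h. Cells were fixed with cold TCA, stained with 0.4% sulforhodamine B and read at 515 nm. GI50 was taken as the concentration giving 50% growth.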
# [2] = system: NCI/ADR-RES; assay: Growth inhibition of human NCI/ADR-RES cells after 48 hrs by sulforhodamine B assay; assay type: functional; outline: as §1
# [3] = system: MCF7; assay: Growth inhibition of human MCF7 cells after 48 hrs by sulforhodamine B assay; assay type: functional; settings: MCF7, 48 h; outline: as §1
# [4] = system: OVCAR-3; assay: Growth inhibition of human OVCAR3 cells after 48 hrs by sulforhodamine B assay; assay type: functional; settings: OVCAR-3, 48 h; outline: as §1
# [5] = system: MDA-N; assay: Growth inhibition of human MDA-N cells after 48 hrs by sulforhodamine B assay; assay type: functional; outline: as §1
# [6] = system: OVCAR-5; assay: Growth inhibition of human OVCAR5 cells after 48 hrs by sulforhodamine B assay; assay type: functional; settings: OVCAR-5, 48 h; outline: as §1
# [7] = system: SK-OV-3; assay: Growth inhibition of human SKOV3 cells after 48 hrs by sulforhodamine B assay; assay type: functional; settings: SK-OV-3, 48 h; outline: as §1
# [8] = system: OVCAR-8; assay: Growth inhibition of human OVCAR8 cells after 48 hrs by sulforhodamine B assay; assay type: functional; settings: OVCAR-8, 48 h; outline: as §1
# [9] = system: MDA-MB-231; assay: Growth inhibition of human MDA-MB-231cells after 48 hrs by sulforhodamine B assay; assay type: functional; settings: MDA-MB-231, 48 h; outline: as §1
# [10] = system: OVCAR-4; assay: Growth inhibition of human OVCAR4 cells after 48 hrs by sulforhodamine B assay; assay type: functional; settings: OVCAR-4, 48 h; outline: as §1
# [11] = system: Rattus norvegicus; assay: Antiestrogenic activity in Sprague-Dawley rat assessed as reduction in estradiol induced uterine weight upto 0.06 ug, po after 8 days; assay type: functional; design: scale not given: the % may be the effect or the level left
# Outline: (§2)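 Immature ovariectomized female Sprague-Dawley rats (~55 g), groups of 12. Estradiol 0.03–0.05 given s.c. daily for 7 days, with test compound or letrozole reference at various doses up to 0.06 per animal, given orally in 0.5% carboxymethylcellulose. Controls received estradiol alone. Uterine weights were taken on day 8 and group means expressed as % reduction versus estradiol-only controls. Potency was taken relative to letrozole.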
# [12] = system: BT-549; assay: Growth inhibition of human BT549 cells after 48 hrs by sulforhodamine B assay; assay type: functional; settings: BT-549, 48 h; outline: as §1
# [13] = system: IGROV-1; assay: Growth inhibition of human IGROV1 cells after 48 hrs by sulforhodamine B assay; assay type: functional; settings: IGROV-1, 48 h; outline: as §1
# [14] = Acute toxicity in mouse after 24 hrs; assay type: organism-based; settings: in vivo
# Outline: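 Adult mice of both sexes, acclimatized 1 week (12 h light/dark, 21–23 °C), fasted 12 h before dosing. 30 mice in 6 groups of 5 each got a single oral gavage dose, at different dose levels, of a fine-powder aqueous suspension. LD50 was determined, with values as group means of five mice.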
# [15] = system: MDA-MB-435; assay: Growth inhibition of human MDA-MB-435 cells after 48 hrs by sulforhodamine B assay; assay type: functional; settings: MDA-MB-435, 48 h; outline: as §1
# [16] = system: T47D; assay: Growth inhibition of human T47D cells after 48 hrs by sulforhodamine B assay; assay type: functional; outline: as §1
# [17] = system: Rattus norvegicus; assay: Antiestrogenic activity in Sprague-Dawley rat assessed as reduction in estradiol induced uterine weight 0.06 ug, po after 8 days relative to letrozole; assay type: functional; outline: as §2
Structure (SMILES),GI50 [1],GI50 [2],GI50 [3],GI50 [4],GI50 [5],GI50 [6],GI50 [7],GI50 [8],GI50 [9],GI50 [10],Activity [11],GI50 [12],GI50 [13],LD50 at 24 h [14],GI50 [15],GI50 [16],potency ratio vs letrozole [17]
CN(C)/C=C/C(=O)c1nn(-c2ccccc2)c(-c2ccccc2)c1C#N,> 100 µM,90.6 µM,39.8 µM,98.8 µM,45.4 µM,> 100 µM,23.8 µM,75.8 µM,50.4 µM,63.8 µM,41.98%,31.1 µM,98 µM,232 mg/kg,> 100 µM,30.2 µM,1.93
N#Cc1c(-c2nnc(O)c3nn(-c4ccccc4)cc23)nn(-c2ccccc2)c1-c1ccccc1,46.8 µM,2.76 µM,> 100 µM,> 100 µM,13.8 µM,61.8 µM,36.8 µM,61.5 µM,6.21 µM,26.4 µM,32.86%,44.8 µM,92.2 µM,114 mg/kg,21.8 µM,2.95 µM,1.51
N#Cc1c(-c2nnc(-c3nn(-c4ccccc4)c(-c4ccccc4)c3C#N)c3nn(-c4ccccc4)cc23)nn(-c2ccccc2)c1-c1ccccc1,94.4 µM,24.5 µM,17.8 µM,7.26 µM,> 100 µM,9.12 µM,5.72 µM,9.82 µM,52.4 µM,7.46 µM,34.87%,11.8 µM,13.3 µM,222 mg/kg,> 100 µM,81 µM,1.61
Cc1ccc(-n2cc(C(=O)c3nn(-c4ccccc4)c(-c4ccccc4)c3C#N)c(C(=O)c3nn(-c4ccccc4)c(-c4ccccc4)c3C#N)n2)cc1,37.4 µM,> 100 µM,0.061 µM,99.8 µM,26.8 µM,36.8 µM,38.8 µM,20.3 µM,> 100 µM,30.4 µM,32.43%,2.47 µM,0.022 µM,211 mg/kg,> 100 µM,25.7 µM,1.49
N#Cc1c(C(=O)/C=C/N2CCOCC2)nn(-c2ccccc2)c1-c1ccccc1,> 100 µM,> 100 µM,5.49 µM,21.5 µM,38.4 µM,90.8 µM,33.8 µM,> 100 µM,> 100 µM,62.8 µM,43.43%,41.4 µM,88 µM,463 mg/kg,> 100 µM,> 100 µM,2
N#Cc1c(C(=O)c2cn(-c3ccccc3)nc2-c2ccccc2)nn(-c2ccccc2)c1-c1ccccc1,> 100 µM,98 µM,33.3 µM,4.94 µM,3.36 µM,6.23 µM,> 100 µM,9.83 µM,49.8 µM,5.49 µM,23.54%,1.12 µM,> 100 µM,122 mg/kg,61 µM,28 µM,1.08
CCOC(=O)c1nn(-c2ccc(C)cc2)cc1C(=O)c1nn(-c2ccccc2)c(-c2ccccc2)c1C#N,> 100 µM,> 100 µM,> 100 µM,91.8 µM,> 100 µM,> 100 µM,> 100 µM,9.18 µM,> 100 µM,5.46 µM,42.83%,> 100 µM,94.8 µM,274 mg/kg,> 100 µM,> 100 µM,1.96
CCOC(=O)c1nn(-c2ccc(Cl)cc2)cc1C(=O)c1nn(-c2ccccc2)c(-c2ccccc2)c1C#N,65 µM,> 100 µM,> 100 µM,> 100 µM,62.3 µM,61.2 µM,30.8 µM,65.8 µM,> 100 µM,45.8 µM,34.86%,39.8 µM,93.2 µM,143 mg/kg,71.8 µM,> 100 µM,1.61
Cc1nnc(-c2nn(-c3ccccc3)c(-c3ccccc3)c2C#N)c2cn(-c3ccccc3)nc12,1.39 µM,> 100 µM,8.46 µM,96.8 µM,38.4 µM,> 100 µM,36.8 µM,> 100 µM,> 100 µM,56.4 µM,23.97%,96.8 µM,92 µM,32.5 mg/kg,> 100 µM,9.14 µM,1.1
N#Cc1ccc(C(c2ccc(C#N)cc2)n2cncn2)cc1 [LETROZOLE],2.17 µM,1.16 µM,0.7 µM,5.87 µM,1.61 µM,1.62 µM,1.09 µM,4.5 µM,0.15 µM,0.88 µM,21.65%,0.89 µM,0.095 µM,253 mg/kg,0.067 µM,0.44 µM,1
